The values that follow come from ChEMBL document CHEMBL5346861, “Designing quinoline-isoniazid hybrids as potent anti-tubercular agents inhibiting mycolic acid biosynthesis” (Eur J Med Chem, 2022).

Experiment [1] has as its system Mycobacterium tuberculosis. Briefly: Induction of resistance development in Mycobacterium tuberculosis mc2 6230 harbouring pMV261 plasmid overexpressing inhA assessed as fold increase in MIC measured after 7 days by 7H10 agar based dilution method. Type of experiment: functional. The note with it: time 7 day.
In experiment [2] the test system is Mycobacterium tuberculosis. Briefly: Antimycobacterial activity against Mycobacterium tuberculosis mc2 6230 harbouring pMV261 plasmid overexpressing inhA assessed as inhibition of bacterial growth measured after 7 days by 7H9 broth based dilution method. The note with it: mc2 6230, 168 h, time 7 day. Type of experiment: functional.
Experiment [3] deals with Mycobacterium tuberculosis. The experiment is described as follows: Antimycobacterial activity against Mycobacterium tuberculosis mc2 6230 harbouring pMV261 plasmid overexpressing inhA assessed as inhibition of bacterial growth measured after 7 days by 7H10 agar based dilution method. Type of experiment: functional. To be noted: mc2 6230, 168 h, time 7 day.
In experiment [4] the test system is Mycobacterium tuberculosis. The experiment is described as follows: Induction of resistance development in Mycobacterium tuberculosis mc2 6230 harbouring pMV261 plasmid overexpressing inhA assessed as fold increase in MIC measured after 7 days by 7H9 broth based dilution method. To be noted: time 7 day. Type of experiment: functional.
Experiment [5] has as its system Mycobacterium tuberculosis. Briefly: Induction of resistance development in Mycobacterium tuberculosis harbouring katG amino acid change at stop codon mutant assessed as resistance frequency at 5 times of MIC by visual analysis. Type of experiment: functional.
Experiment [6] has as its system Mycobacterium tuberculosis. The experiment is described as follows: Induction of resistance development in Mycobacterium tuberculosis harbouring katG G495D mutant assessed as resistance frequency at 20 times of MIC by visual analysis. Type of experiment: functional.
Experiment [7] relates to Mycobacterium tuberculosis. Briefly: Induction of resistance development in Mycobacterium tuberculosis harbouring katG W161R mutant assessed as resistance frequency at 5 times of MIC by visual analysis. Type of experiment: functional.
Experiment [8] relates to Mycobacterium tuberculosis. Briefly: Induction of resistance development in Mycobacterium tuberculosis harbouring katG 186 del mutant assessed as resistance frequency at 20 times of MIC by visual analysis. Type of experiment: functional.
Experiment [9] has as its system Mycobacterium tuberculosis. Briefly: Inhibition of mycolic acid biosynthesis in Mycobacterium tuberculosis mc2 6230 harbouring pMV261 plasmid overexpressing inhA assessed as decrease in methoxy-mycolic acid at 1.25 ug/ml incubated for 15 mins followed by 14C-labeled acetate addition measured after 7 hrs by TLC analysis. Type of experiment: functional, organism-based. The note with it: dose 1.25 µg/ml, time 435.0 min. The method, boiled down: (§1)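 mc²6230 carrying pMV261-inhA, treated for 15 hrs at 37 °C with agitation in 7H9/OADC/tyloxapol/pantothenate. Then labelled with 1 μCi/mL [¹⁴C]acetate for 7 hrs. Mycolic acid methyl esters extracted, 50,000 cpm resolved by TLC (hexane/ethyl acetate 19/1, 2 runs) and exposed overnight.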

Experiment [10] relates to Mycobacterium tuberculosis. The experiment is described as follows: Inhibition of mycolic acid biosynthesis in Mycobacterium tuberculosis mc2 6230 harbouring pMV261 plasmid overexpressing inhA assessed as decrease in alpha-mycolic acid at 1.25 ug/ml incubated for 15 mins followed by 14C-labeled acetate addition measured after 7 hrs by TLC analysis. The note with it: dose 1.25 µg/ml, time 435.0 min. Type of experiment: functional, organism-based. The method, boiled down:
as §1

Experiment [11] relates to Mycobacterium tuberculosis. Briefly: Induction of resistance development in Mycobacterium tuberculosis harbouring katG F594C mutant assessed as resistance frequency at 5 times of MIC by visual analysis. Type of experiment: functional.
Experiment [12] relates to Mycobacterium tuberculosis. The experiment is described as follows: Inhibition of mycolic acid biosynthesis in Mycobacterium tuberculosis mc2 6230 harbouring pMV261 plasmid overexpressing inhA assessed as decrease in keto-mycolic acid at 1.25 ug/ml incubated for 15 mins followed by 14C-labeled acetate addition measured after 7 hrs by TLC analysis. Type of experiment: functional, organism-based. To be noted: dose 1.25 µg/ml, time 435.0 min. The method, boiled down: as §1

Converted amounts (≈) assume the structure as drawn. The source made the active and inactive calls. The calls are words filed in the database; no cut-off is given here. Some results are limits rather than exact numbers.

In the case of `NNC(=O)c1ccncc1` [ISONIAZID], the “fold change (FC)” value in experiment [1] and in experiment [4] was 20 each time. The MIC in [2] and in experiment [3] was 1 µg/mL (≈ 7.29 µM) each time.

In the case of `COc1cc(/C=N/NC(=O)c2ccncc2)ccc1OCc1cn(-c2ccnc3cc(Cl)ccc23)nn1`, the “fold change (FC)” value in experiment [1] and in experiment [4] was 25 throughout. For the same compound, the MIC (as a rule, the lowest concentration that inhibits growth of the organism) in experiment [2] turned out to be 50 µg/mL (≈ 97.3 µM); in [3], 12.5 µg/mL (≈ 24.3 µM).

Consider `O=C(N/N=C/c1ccc(OCc2cn(CCNc3ccnc4cc(Cl)ccc34)nn2)cc1)c1ccncc1`, for which the “fold change (FC)” value in experiment [1] and in [4] was 25 throughout. In addition, the MIC turned out to be 12.5 µg/mL (≈ 23.7 µM) in [2] and 6.25 µg/mL (≈ 11.9 µM) in experiment [3].

On to `O=C(N/N=C/c1ccc(OCc2cn(CCCNc3ccnc4cc(Cl)ccc34)nn2)cc1)c1ccncc1`, for which the “fold change (FC)” value in experiment [1] and in experiment [4] was 25 throughout. Also, the minimal inhibitory concentration (MIC) is 12.5 µg/mL (≈ 23.1 µM) in [2] and 6.25 µg/mL (≈ 11.6 µM) in experiment [3]. The Activity in experiment [5] is listed as 1.52 10^-6No_unit; in experiment [6], 5 10^-7No_unit.

For `COc1cc(/C=N/NC(=O)c2ccncc2)ccc1OCc1cn(CCCNc2ccnc3cc(Cl)ccc23)nn1`, the Activity in [7] is on record as 1.16 10^-6No_unit. Also, the “fold change (FC)” value in [1] and in experiment [4] was 25 in each case. Moreover, the MIC in experiment [2] worked out at 25 µg/mL (≈ 43.8 µM); in experiment [3], 6.25 µg/mL (≈ 10.9 µM).

`O=C(N/N=C/c1ccc(OCc2cn(-c3ccnc4cc(Cl)ccc34)nn2)cc1)c1ccncc1`: the “fold change (FC)” value in experiment [1] and in experiment [4] was 25 in each case. Besides, the MIC is more than 200 µg/mL in experiment [2] and 6.25 µg/mL (≈ 12.9 µM) in [3].

Turning to `COc1cc(/C=N/NC(=O)c2ccncc2)ccc1OCc1cn(CCNc2ccnc3cc(Cl)ccc23)nn1`, the “fold change (FC)” value in experiment [1] and in experiment [4] was 25 throughout. Also, the MIC in experiment [2] is 25 µg/mL (≈ 44.9 µM); in experiment [3], 12.5 µg/mL (≈ 22.4 µM).

On to `O=C(N/N=C/c1ccccc1-n1cc(CN2CCN(c3ccnc4cc(Cl)ccc34)CC2)nn1)c1ccncc1`, for which the Activity in [8] is reported as 7.1 10^-7No_unit; in experiment [11], 1.8 10^-6No_unit. Also, the “fold change (FC)” value in experiment [1] and in [4] was 25 throughout. For the same compound, the MIC in experiment [2] and in [3] was 6.25 µg/mL (≈ 11.3 µM) each time. For the same compound, the inhibition entry in experiment [9], in experiment [10] and in experiment [12] was “inactive” throughout.
